Legend:
[1] = biological target: T1, Glutamate receptor ionotropic, AMPA (Rattus norvegicus, UniProt P19490+P19491+P19492+P19493); assay: Displacement of [3H](S)-5-fluorowillardiine from AMPA receptor in rat brain membrane; format: cell membranes
[2] = biological target: T1, Glutamate receptor ionotropic, AMPA; assay: (§1) Antagonist activity on AMPA receptor expressed on rat motoneurons by its ability to reduce the fast component dorsal root evoked ventral root potential (fDR-VRP); format: functional
[3] = biological target: Glutamate receptor ionotropic, kainate 1 (Rattus norvegicus, UniProt P22756); assay: Antagonism on GLUK5 containing kainate induced depolarization of isolated neonatal rat dorsal root C-fibers; format: functional
[4] = biological target: Glutamate receptor ionotropic, kainate (Rattus norvegicus); assay: Displacement of [3H]SYM2081 from kainate receptor in rat brain membrane
[5] = biological target: Glutamate receptor ionotropic, kainate 2 (Rattus norvegicus, UniProt P42260); assay: (§2) Displacement of [3H]kainate from rat GLUK6 receptor expressed in HEK293 cells; format: cell-based
[6] = biological target: Glutamate receptor ionotropic, AMPA (Rattus norvegicus, UniProt P19491+P19492+P19493+P19490); assay: as §1; format: functional
[7] = Inhibitory effect on glutamate-induced calcium influx at homomeric human GLUK5/GLUK6 receptor clone expressed in HEK293 cells; format: functional
Outline: (§3)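 HEK293 lines stably coexpressing human GLUK5 with GLUK2 or GLUK6 (GLUK5(R)/GLUK6(Q)), FLIPR calcium assay with concanavalin A present. Antagonist given alone at first addition, then with 100 µM glutamate at second. Curves fit with slope 1, top/bottom fixed at 100%/0%. Kb = IC50/(1+[Glu]/EC50 Glu), glutamate EC50 from curves on same plate.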

[8] = biological target: Glutamate receptor ionotropic, kainate 1 (Homo sapiens) (UniProt P39086); assay: Inhibitory effect on glutamate-induced calcium influx at homomeric human GLUK5 receptor expressed in HEK293 cells; format: functional, cell-based
Outline: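 HEK293 cells stably expressing human GLUK5(Q), calcium fluorescence assay (FLIPR) in presence of concanavalin A. Antagonist added alone first, then with 100 µM glutamate. Curves fitted with slope fixed at 1; Kb from IC50 via Cheng-Prusoff using glutamate EC50 determined in same plate.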

[9] = Inhibitory effect on glutamate-induced calcium influx at homomeric human GLUK5/GLUK2 receptor clone expressed in HEK293 cells; format: functional; outline: as §3
[10] = biological target: Glutamate receptor ionotropic, kainate 2 (Rattus norvegicus) (UniProt P42260); assay: as §2; format: cell-based
[11] = biological target: Glutamate receptor ionotropic, kainate 1 (Rattus norvegicus) (UniProt P22756); assay: Percentage depression of GLUK5 containing kainate induced depolarization on isolated neonatal rat dorsal root C-fibers at 200 uM; format: functional
Sequence of Glutamate receptor ionotropic, kainate 1 (Rattus norvegicus) (P22756 whole entry): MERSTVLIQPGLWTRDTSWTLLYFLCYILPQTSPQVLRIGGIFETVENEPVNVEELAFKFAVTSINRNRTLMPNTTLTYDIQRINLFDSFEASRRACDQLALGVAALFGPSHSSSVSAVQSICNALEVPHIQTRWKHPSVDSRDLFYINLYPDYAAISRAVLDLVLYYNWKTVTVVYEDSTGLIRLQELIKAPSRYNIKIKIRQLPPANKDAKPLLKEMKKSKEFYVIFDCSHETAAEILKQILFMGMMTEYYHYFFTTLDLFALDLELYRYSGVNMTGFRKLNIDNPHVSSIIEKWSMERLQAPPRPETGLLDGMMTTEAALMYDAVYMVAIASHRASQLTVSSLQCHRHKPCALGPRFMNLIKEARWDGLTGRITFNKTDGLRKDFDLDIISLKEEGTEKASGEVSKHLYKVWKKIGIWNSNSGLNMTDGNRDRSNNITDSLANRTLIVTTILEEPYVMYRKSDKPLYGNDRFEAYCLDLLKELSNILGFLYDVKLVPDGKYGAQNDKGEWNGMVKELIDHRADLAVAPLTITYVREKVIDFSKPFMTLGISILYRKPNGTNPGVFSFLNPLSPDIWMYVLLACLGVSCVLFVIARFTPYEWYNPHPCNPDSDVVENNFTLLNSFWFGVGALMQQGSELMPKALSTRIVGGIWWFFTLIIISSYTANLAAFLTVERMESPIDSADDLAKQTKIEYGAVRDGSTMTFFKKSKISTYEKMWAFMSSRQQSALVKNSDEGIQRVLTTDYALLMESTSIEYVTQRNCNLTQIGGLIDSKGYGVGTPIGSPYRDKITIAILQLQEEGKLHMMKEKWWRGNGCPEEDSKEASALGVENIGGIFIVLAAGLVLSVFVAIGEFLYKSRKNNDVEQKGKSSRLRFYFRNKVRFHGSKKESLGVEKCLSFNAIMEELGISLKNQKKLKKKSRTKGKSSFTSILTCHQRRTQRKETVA

Sequence of Glutamate receptor ionotropic, kainate 1 (P22756 whole entry): as above
Sequence of Glutamate receptor ionotropic, kainate 2 (P42260 whole entry): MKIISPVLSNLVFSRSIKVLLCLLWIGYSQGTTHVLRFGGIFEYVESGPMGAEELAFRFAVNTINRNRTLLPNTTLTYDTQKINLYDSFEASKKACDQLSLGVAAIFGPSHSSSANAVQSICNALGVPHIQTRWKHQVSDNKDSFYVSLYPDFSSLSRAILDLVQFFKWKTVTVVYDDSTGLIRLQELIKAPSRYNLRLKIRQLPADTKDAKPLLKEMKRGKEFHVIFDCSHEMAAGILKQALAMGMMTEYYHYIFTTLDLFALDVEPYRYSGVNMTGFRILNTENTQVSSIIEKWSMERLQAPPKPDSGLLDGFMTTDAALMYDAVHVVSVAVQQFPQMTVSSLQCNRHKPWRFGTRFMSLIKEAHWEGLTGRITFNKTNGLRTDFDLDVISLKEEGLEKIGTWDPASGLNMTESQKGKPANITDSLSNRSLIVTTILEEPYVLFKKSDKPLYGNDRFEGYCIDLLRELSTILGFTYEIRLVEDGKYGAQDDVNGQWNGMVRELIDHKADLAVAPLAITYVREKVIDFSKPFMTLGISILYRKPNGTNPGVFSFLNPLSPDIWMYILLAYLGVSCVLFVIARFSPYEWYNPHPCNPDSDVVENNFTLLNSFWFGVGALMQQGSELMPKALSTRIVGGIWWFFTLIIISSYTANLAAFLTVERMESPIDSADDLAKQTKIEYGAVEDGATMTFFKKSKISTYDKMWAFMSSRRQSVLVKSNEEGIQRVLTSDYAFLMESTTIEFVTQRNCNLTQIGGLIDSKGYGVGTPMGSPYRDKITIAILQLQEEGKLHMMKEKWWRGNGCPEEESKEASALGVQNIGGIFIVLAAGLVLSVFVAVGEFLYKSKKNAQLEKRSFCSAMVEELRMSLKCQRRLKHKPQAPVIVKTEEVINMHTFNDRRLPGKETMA
Sequence of Glutamate receptor ionotropic, kainate 2 (Rattus norvegicus) (P42260 whole entry): as above
Sequence of Glutamate receptor ionotropic, kainate 1 (Homo sapiens) (P39086 whole entry): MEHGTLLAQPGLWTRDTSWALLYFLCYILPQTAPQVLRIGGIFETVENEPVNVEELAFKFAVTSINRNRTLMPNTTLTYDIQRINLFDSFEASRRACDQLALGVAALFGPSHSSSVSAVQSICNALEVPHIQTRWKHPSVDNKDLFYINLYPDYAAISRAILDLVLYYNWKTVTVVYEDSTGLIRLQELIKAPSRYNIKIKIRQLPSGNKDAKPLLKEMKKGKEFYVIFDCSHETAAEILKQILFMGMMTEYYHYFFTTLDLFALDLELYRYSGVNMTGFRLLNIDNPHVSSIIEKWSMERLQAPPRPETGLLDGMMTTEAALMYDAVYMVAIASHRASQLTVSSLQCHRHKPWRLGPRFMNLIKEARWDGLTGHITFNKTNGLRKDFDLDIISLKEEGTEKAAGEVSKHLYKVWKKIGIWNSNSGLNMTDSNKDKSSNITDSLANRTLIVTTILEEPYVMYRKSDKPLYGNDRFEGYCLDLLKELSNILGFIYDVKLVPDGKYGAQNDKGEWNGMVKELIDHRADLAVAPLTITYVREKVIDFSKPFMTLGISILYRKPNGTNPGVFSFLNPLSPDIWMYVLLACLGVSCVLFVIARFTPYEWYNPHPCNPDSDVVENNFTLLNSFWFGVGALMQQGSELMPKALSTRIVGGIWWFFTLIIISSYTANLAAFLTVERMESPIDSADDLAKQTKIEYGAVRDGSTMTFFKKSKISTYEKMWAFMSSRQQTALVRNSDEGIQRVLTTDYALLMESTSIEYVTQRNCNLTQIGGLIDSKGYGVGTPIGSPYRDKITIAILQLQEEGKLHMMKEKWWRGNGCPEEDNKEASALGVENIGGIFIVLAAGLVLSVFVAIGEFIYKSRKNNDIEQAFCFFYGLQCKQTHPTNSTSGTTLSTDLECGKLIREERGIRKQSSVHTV

SMILES	IC50 [2]	Kd [3]	Ki [5]	further results
N[C@@H](Cn1ccc(=O)n(CC(=O)O)c1=O)C(=O)O	287 µM	–	–	Ki [1]: 195 µM
N[C@@H](Cn1ccc(=O)n(CCCC(=O)O)c1=O)C(=O)O	136 µM	60.5 µM	> 1000 µM	Ki [4]: 96.2 µM; Ki [1]: 17.8 µM
Cn1c(=O)ccn(C[C@H](N)C(=O)O)c1=O	–	–	> 100 µM	IC50 [6]: Agonist
NC(Cn1ccc(=O)n(Cc2ccccc2C(=O)O)c1=O)C(=O)O (racemic)	97.6 µM	1.09 µM	> 1000 µM	Kb [7]: 0.8 µM; Kb [8]: 0.6 µM; Kb [9]: 1 µM
N[C@@H](Cn1ccc(=O)n(Cc2ccc(C(=O)O)cc2)c1=O)C(=O)O	–	9.25 µM	> 100 µM	–
N[C@@H](Cn1cc(I)c(=O)n(Cc2ccccc2C(=O)O)c1=O)C(=O)O	74.1 µM	0.209 µM	> 100 µM	–
N[C@@H](CNC(=O)NCc1cccc(C(=O)O)c1)C(=O)O	> 1000 µM	–	–	–
C=C(C)[C@H]1CN[C@H](C(=O)O)[C@H]1CC(=O)O	–	–	–	Bmax [10]: 1.53 pmol/mg
N[C@H](Cn1ccc(=O)n(Cc2ccccc2C(=O)O)c1=O)C(=O)O	> 100 µM	> 100 µM	> 1000 µM	–
N[C@@H](Cn1c(=O)ccn(CC(=O)O)c1=O)C(=O)O	–	–	> 100 µM	Ki [4]: > 500 µM; Ki [1]: > 1000 µM
N[C@H](Cn1ccc(=O)n(CCCC(=O)O)c1=O)C(=O)O	–	–	–	Activity [11]: 22.8%; Ki [4]: > 500 µM; Ki [1]: 149 µM
N[C@H](Cn1ccc(=O)n(CCC(=O)O)c1=O)C(=O)O	–	–	> 100 µM	Activity [11]: 13.2%
N[C@@H](Cn1ccc(=O)n(Cc2ccccc2C(=O)O)c1=O)C(=O)O	106 µM	0.402 µM	> 1000 µM	–
N[C@@H](Cn1cc([N+](=O)[O-])c(=O)n(CCC(=O)O)c1=O)C(=O)O	79.9 µM	–	> 100 µM	–
N[C@@H](Cn1ccc(=O)n(CCC(=O)O)c1=O)C(=O)O	–	73.1 µM	> 100 µM	–
N#Cc1cc2c(cc1[N+](=O)[O-])=NC(=O)C(=O)N=2	–	1.66 µM	1.05 µM	–
N[C@@H](Cn1cc(I)c(=O)n(CCC(=O)O)c1=O)C(=O)O	13.7 µM	8.17 µM	> 100 µM	Ki [4]: 52.7 µM; Ki [1]: 5 µM
N[C@@H](Cn1ccc(=O)n(Cc2cccc(C(=O)O)c2)c1=O)C(=O)O	–	49.1 µM	> 1000 µM	–

Source: ChEMBL document CHEMBL1141230, “Synthesis and pharmacology of willardiine derivatives acting as antagonists of kainate receptors” (J Med Chem, 2005)
